Data reported in ChEMBL document CHEMBL1938383, “Novel 5- and 6-subtituted benzothiazoles with improved physicochemical properties: potent S1P₁ agonists with in vivo lymphocyte-depleting activity” (Bioorg Med Chem Lett, 2012).

What was measured:
[1] = Plasma concentration in Lewis rat at 10 mg/kg, po after 4 hrs; assay type: ADME, organism-based; parameters: dose 10 mg/kg, route oral
How it was run: (§1)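 Female Lewis rats (250 g, 6–8 wk), acclimatized ≥1 week, N = 5/group. Given vehicle (20% captisol in water) or 10 mg/kg compound in 20% captisol/water by oral gavage (10 mL/kg). Killed by CO₂ 4 h post-dose, blood taken by cardiac puncture. Total blood lymphocytes counted and total plasma concentration measured. Significance vs vehicle by ANOVA/Dunnett's test.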

[2] = tested on: Rattus norvegicus; experiment: Immunosuppressive activity in Lewis rat assessed as reduction of circulating lymphocytes at 10 mg/kg, po after 4 hrs; assay type: functional; parameters: scale not given: the % may be the effect or the level left; how it was run: as §1
[3] = target: T1, Sphingosine 1-phosphate receptor 3 (Homo sapiens, UniProt Q99500); experiment: Agonist activity at human S1P3 receptor expressed in CHO cells coexpressing Gq/i5 protein by calcium flux assay; assay type: functional, cell-based
How it was run: (§2)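 Ca²⁺ flux read-out in CHO cells stably co-expressing human S1P3 and chimeric Gq/i5 G-protein.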

[4] = target: T2, Sphingosine 1-phosphate receptor 1 (Homo sapiens, UniProt P21453); experiment: Agonist activity at human S1P1 receptor expressed in U20S cells coexpressing eGFP assessed as receptor internalization after 1 hr by microscopy analysis; assay type: functional, cell-based, U2OS
How it was run: (§3)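 hS1P1–eGFP U2OS cells held in serum-free medium 2 h, then exposed to compound 1 h at 37 °C. Cells fixed in 4% formaldehyde, nuclei stained with Hoechst, imaged by automated microscopy. Potency and efficacy from GFP-containing endosomes per cell plotted against concentration. Efficacy expressed relative to 0.200 µM S1P.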

[5] = target: T2, Sphingosine 1-phosphate receptor 1; experiment: Agonist activity at human S1P1 receptor expressed in U20S cells coexpressing eGFP assessed as receptor internalization after 1 hr by microscopy analysis relative to S1P1; assay type: functional, cell-based; settings: U2OS; how it was run: as §3
[6] = organism: Homo sapiens; experiment: Selectivity ratio of EC50 for human S1P3 receptor to EC50 for human S1P1 receptor
[7] = target: T1, Sphingosine 1-phosphate receptor 3; experiment: Agonist activity at human S1P3 receptor expressed in CHO cells coexpressing Gq/i5 protein by calcium flux assay relative to control; assay type: functional, cell-based; how it was run: as §2
[8] = tested on: Rattus norvegicus; experiment: Immunosuppressive activity in Lewis rat assessed as reduction of circulating lymphocytes at 1 mg/kg, po after 24 hrs; assay type: functional; parameters: scale not given: the % may be the effect or the level left
[9] = Ratio of plasma concentration in Lewis rat at 10 mg/kg, po after 4 hrs to EC50 for human S1P1 receptor expressed in U20S cells; assay type: ADME, organism-based; parameters: dose 10 mg/kg, route oral; settings: in vivo

T2 sequence (P21453 whole entry): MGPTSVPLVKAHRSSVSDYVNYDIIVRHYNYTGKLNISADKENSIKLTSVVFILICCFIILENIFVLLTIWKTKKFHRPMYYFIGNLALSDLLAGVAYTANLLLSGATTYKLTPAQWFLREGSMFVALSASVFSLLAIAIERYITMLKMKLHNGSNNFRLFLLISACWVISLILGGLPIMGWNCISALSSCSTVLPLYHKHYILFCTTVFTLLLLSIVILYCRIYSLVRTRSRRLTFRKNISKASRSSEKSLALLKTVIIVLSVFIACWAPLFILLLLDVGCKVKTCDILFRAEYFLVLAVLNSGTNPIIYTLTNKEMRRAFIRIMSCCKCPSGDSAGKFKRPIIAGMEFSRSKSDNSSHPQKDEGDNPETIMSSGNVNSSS
T1 sequence (Q99500 whole entry): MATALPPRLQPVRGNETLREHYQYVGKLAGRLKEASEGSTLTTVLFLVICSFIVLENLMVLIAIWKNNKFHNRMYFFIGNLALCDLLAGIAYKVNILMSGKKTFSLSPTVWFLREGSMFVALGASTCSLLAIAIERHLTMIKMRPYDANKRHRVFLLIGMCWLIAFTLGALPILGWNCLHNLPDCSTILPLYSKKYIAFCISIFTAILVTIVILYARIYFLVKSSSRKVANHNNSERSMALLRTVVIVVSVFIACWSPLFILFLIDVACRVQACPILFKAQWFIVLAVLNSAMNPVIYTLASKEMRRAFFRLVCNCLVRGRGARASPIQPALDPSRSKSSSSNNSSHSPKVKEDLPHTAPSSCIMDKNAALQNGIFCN

| Structure (SMILES) | EC50 [3] | EC50 [4] | Efficacy [5] | Efficacy [7] | further results |
| --- | --- | --- | --- | --- | --- |
| CC(c1ccc2nc(-c3ccc(CN4CC(C(=O)O)C4)cc3F)sc2c1)c1ccccn1 (racemic) | > 25000 nM | 570 nM | 79% | – | – |
| O=C(O)C1CN(Cc2ccc(-c3nc4ccc(C5(c6ccccn6)CC5)cc4s3)c(F)c2)C1 | > 25000 nM | 240 nM | 90% | – | Ratio EC50 [6]: > 105 |
| CCC(c1ccc2nc(-c3ccc(CN4CC(C(=O)O)C4)cc3F)sc2c1)c1ccccn1 (single isomer, unassigned) [listing 1 of 2 here] | 2060 nM | 100 nM | – | – | – |
| CC(c1ccc2sc(-c3ccc(CN4CC(C(=O)O)C4)cc3F)nc2c1)c1ccccn1 (racemic) | > 25000 nM | 2370 nM | 62% | – | – |
| CCC(c1ccc2nc(-c3ccc(CN4CC(C(=O)O)C4)cc3F)sc2c1)c1ccccn1 (single isomer, unassigned; (+)) [listing 1 of 2 here] | – | – | 93% | 30% | – |
| O=C(c1ccc2nc(-c3ccc(CN4CC(C(=O)O)C4)cc3F)sc2c1)c1ccccn1 | > 25000 nM | 1300 nM | 50% | – | – |
| O=C(O)C1CN(Cc2ccc(-c3nc4cc(Cc5ccccc5)ccc4s3)c(F)c2)C1 | 1210 nM | 41 nM | – | – | Activity [8]: 58% |
| CCC(c1ccc2nc(-c3ccc(CN4CC(C(=O)O)C4)cc3F)sc2c1)c1ccccn1 (single isomer, unassigned; (+)) [listing 2 of 2 here] | 9750 nM | 520 nM | – | – | – |
| CCC(c1ccc2nc(-c3ccc(CN4CC(C(=O)O)C4)cc3F)sc2c1)c1ccccn1 (single isomer, unassigned) [listing 2 of 2 here] | – | – | 95% | 82% | – |
| O=C(O)C1CN(Cc2ccc(-c3nc4ccc(C5(c6ccccc6)CC5)nc4s3)c(F)c2)C1 | 888 nM | 2 nM | – | – | – |
| O=C(O)C1CN(Cc2ccc(-c3nc4ccc(Cc5ccccn5)cc4s3)c(F)c2)C1 | > 25000 nM | 1960 nM | 71% | – | – |
| CC(C)C1SCCN1C(=O)c1ccc2nc(-c3ccc(CN4CC(C(=O)O)C4)cc3F)sc2c1 (racemic) | 900 nM | 49 nM | 96% | 87% | – |
| O=C(O)C1CN(Cc2ccc(-c3nc4cc(Cc5ccccn5)ccc4s3)c(F)c2)C1 | > 25000 nM | 680 nM | 94% | – | Ratio EC50 [6]: > 37 |

Further lines, with some results ahead:

| EC50 [3] | EC50 [4] | Efficacy [5] | Efficacy [7] | Structure (SMILES) | further results |
| --- | --- | --- | --- | --- | --- |
| 6240 nM | 150 nM | – | – | CCC1SCCN1C(=O)c1ccc2nc(-c3ccc(CN4CC(C(=O)O)C4)cc3F)sc2c1 (stereo in doubt; (-)-11f) [listing 1 of 2 here] | concentration at 4 h ([1]; Lewis, plasma): 130 nM; Activity [2]: 24% |
| – | – | 106% | 36% | CCC1SCCN1C(=O)c1ccc2nc(-c3ccc(CN4CC(C(=O)O)C4)cc3F)sc2c1 (stereo in doubt; (-)-11f) [listing 2 of 2 here] | – |
| 7420 nM | 2710 nM | 110% | 21% | O=C(O)C1CN(Cc2ccc(-c3nc4ccc(C(=O)N5CCSC5)cc4s3)c(F)c2)C1 | – |
| – | – | 107% | 82% | CCC1SCCN1C(=O)c1ccc2nc(-c3ccc(CN4CC(C(=O)O)C4)cc3F)sc2c1 (single isomer, unassigned; (+)) [listing 1 of 2 here] | Ratio EC50 [6]: 23 |
| > 25000 nM | 1170 nM | 95% | – | O=C(O)C1CN(Cc2ccc(-c3nc4ccc(C(=O)N5CCCCC5)cc4s3)c(F)c2)C1 | – |
| > 25000 nM | 2720 nM | 108% | – | O=C(O)C1CN(Cc2ccc(-c3nc4ccc(C(=O)N5CCCCCC5)cc4s3)c(F)c2)C1 | – |
| 2680 nM | 430 nM | 80% | 72% | CC1(C)SCCN1C(=O)c1ccc2nc(-c3ccc(CN4CC(C(=O)O)C4)cc3F)sc2c1 | – |
| 390 nM | 17 nM | – | – | CCC1SCCN1C(=O)c1ccc2nc(-c3ccc(CN4CC(C(=O)O)C4)cc3F)sc2c1 (single isomer, unassigned; (+)) [listing 2 of 2 here] | concentration ([1]; in vivo, 4 h): 190 nM; Ratio [9]: 10; Activity [2]: 55% |
| 2040 nM | 42 nM | 90% | 71% | CC1SCCN1C(=O)c1ccc2nc(-c3ccc(CN4CC(C(=O)O)C4)cc3F)sc2c1 (racemic) | – |
| > 25000 nM | > 20000 nM | – | – | O=C(O)C1CN(Cc2ccc(-c3nc4ccc(C(=O)N5CCCC5)cc4s3)c(F)c2)C1 | – |
